Compound activity deposited in PubChem BioAssay by several laboratories.
Compounds with a hit are over-represented: about 4.8% of the library has one in this group of screens.
NLRP3 yeast inh – NALP3 inflammasome inhibitors in reconstituted yeast, primary screen, luminescence, uHTS; Yeast reconstituted NLRP3/ASC/caspase-1, beta-gal luminescence, 24 h; hit rate 0.39% among 330,000; inhibition, % at 10 µM;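 active = inhibition of 50% or more; inactive = inhibition below 50%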;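 note: plate controls were induced DMSO wells for no effect and uninduced yeast grown without galactose for full effect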
UCH37 inh – inhibitors of human UCH37 deubiquitinase, primary screen, biochemical, Ub-AMC cleavage, fluorescence. Ubiquitin carboxyl-terminal hydrolase isozyme L5 (Homo sapiens), Q9Y5K5. purified proteasome/UCH37. hit rate 0.33% among 330,000. AID 588478, 2011. inhibition, % (test concentration not listed);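 active = mean inhibition over replicate wells above about 20%, limit read from the data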;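 note: 0% = compound-free wells with enzyme and 100% = wells lacking proteasome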
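assay system = human UCH37 enzyme supplied as purified proteasome complex | amount = proteasome at 0.15 nM in the dispensed enzyme solution | schedule = 30 min compound-proteasome preincubation then 25 min substrate reaction, room temperature | measured by = fluorescence, ex 355 nm, em 460 nm | benchmarks = no-proteasome wells (full inhibition) and compound-free wells (no inhibition)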
NALP1 inh – NALP1 inflammasome inhibitors in reconstituted yeast, colorimetric, S. cerevisiae, triplicate retest | AID 2071, 2009 | S. cerevisiae NALP1/ASC/caspase-1 growth, X-gal OD620, 72 h | inhibition, % at 10 µM | hit rate 0.61% among 280,000; in the data active = inhibition mostly above about 24%, no sharp cut-off; inactive = mostly below about 32%
ALR H2O2 inh – inhibitors of human ALR sulfhydryl oxidase, primary screen, biochemical, H2O2 detection, HRP-luminol luminescence, single point. FAD-linked sulfhydryl oxidase ALR (Homo sapiens), P55789. purified ALR, DTT oxidation. inhibition, % (concentration not given with the values). hit rate 3.8% among 290,000. AID 485317, 2010;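 active = mean replicate inhibition above about 79%, with every replicate also reaching it, limit read from the data; inconclusive = only one of the two criteria met; inactive = mean below limit and not every replicate reaching it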
Target sequence (P55789 whole entry, looked up): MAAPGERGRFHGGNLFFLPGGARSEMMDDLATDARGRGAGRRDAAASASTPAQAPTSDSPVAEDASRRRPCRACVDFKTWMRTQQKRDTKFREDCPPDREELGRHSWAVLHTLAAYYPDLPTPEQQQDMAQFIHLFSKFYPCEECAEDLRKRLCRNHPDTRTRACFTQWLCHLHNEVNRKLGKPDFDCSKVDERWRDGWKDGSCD
ATG4B inh – ATG4B protease inhibitors, primary screen, biochemical, fluorescence, uHTS; hit rate 0.51% among 340,000; inhibition, % at 8.33 µM; Cysteine protease ATG4B (Homo sapiens), Q9Y4P1; ATG4B cleavage of LC3-PLA2, NBD-HPC fluorescence, 1 h; in the data active = inhibition above about 40%
Target sequence (Q9Y4P1 whole entry, looked up): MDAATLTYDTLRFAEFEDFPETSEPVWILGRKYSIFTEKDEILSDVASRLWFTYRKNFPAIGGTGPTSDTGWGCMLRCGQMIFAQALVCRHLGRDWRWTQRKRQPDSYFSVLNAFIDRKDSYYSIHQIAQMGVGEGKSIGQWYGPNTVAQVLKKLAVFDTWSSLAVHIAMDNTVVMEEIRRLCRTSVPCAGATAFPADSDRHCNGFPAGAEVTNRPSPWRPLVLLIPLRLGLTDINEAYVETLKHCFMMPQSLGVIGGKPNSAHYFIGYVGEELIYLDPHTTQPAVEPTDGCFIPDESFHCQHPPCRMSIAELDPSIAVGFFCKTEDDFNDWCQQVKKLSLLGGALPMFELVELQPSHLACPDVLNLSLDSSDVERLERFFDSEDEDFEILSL
Calb FLC – C. albicans growth inhibition with fluconazole, primary screen, CaCi-2 strain, Alamar Blue fluorescence. hit rate 0.57% among 300,000. growth inhibition, % (no concentration beside the values). C. albicans CaCi-2 + fluconazole, 48 h;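 active = growth inhibition above about 58% in most replicates, limit read from the data, passing the limit was not always enough; inconclusive = exactly half the replicates above a set limit; inactive = most replicates below a set limit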;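 note: all wells also contain fluconazole at 8 µg/ml as a sub-toxic cotreatment; 0% = median of DMSO wells and 100% = median of geldanamycin control wells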
* = called active by the depositor.

`O=C1/C(=C\c2cccnc2)Sc2ccccc21` gave NLRP3 yeast inh -1, UCH37 inh 3, ALR H2O2 inh 4, ATG4B inh 3 and Calb FLC -5.
Screening CCC(=O)N1CCc2cc(S(=O)(=O)CCC(=O)Nc3ccc(C)cn3)ccc21 returned NLRP3 yeast inh 9, UCH37 inh 4, NALP1 inh -6, ALR H2O2 inh 99*, ATG4B inh -18 and Calb FLC 5.
For c1ccc(N/N=C(\Cc2ncc[nH]2)c2ccccc2)cc1 the results were NLRP3 yeast inh 6, NALP1 inh -10, ALR H2O2 inh 99*, ATG4B inh -5 and Calb FLC 114*.
O=S1(=O)c2ccccc2N=NN1Cc1cc(Cl)cc(Cl)c1 was read as NLRP3 yeast inh -2, NALP1 inh 6, ALR H2O2 inh 99* and Calb FLC 2.
For C=C(C)C1CC=C(C)C(=NNC(=O)c2ccc(NC(=O)CC)cc2)C1 (centres undefined) the results were UCH37 inh 2.
CCc1ccc(CCC(=O)Nc2ccc(Cl)cc2)o1 was read as NLRP3 yeast inh 29, UCH37 inh 1, NALP1 inh 15, ALR H2O2 inh 78*, ATG4B inh 9 and Calb FLC -17.
`Cn1cccc1CNC(=S)Nc1cc(F)cc(F)c1` gave NLRP3 yeast inh 9, UCH37 inh 1, NALP1 inh -5, ALR H2O2 inh -10, ATG4B inh 3 and Calb FLC -4.
`Nc1ncc(-c2ccccc2)c(-c2ccc(O)cc2O)n1` gave NLRP3 yeast inh 6, UCH37 inh 1, NALP1 inh 2, ALR H2O2 inh 98*, ATG4B inh 0 and Calb FLC -3.
Screening CCc1nccn1CCC(=O)N1CCCC(N2CCN(c3ccccc3C)CC2)C1 (centres undefined) returned NLRP3 yeast inh 14, UCH37 inh 0, NALP1 inh 21, ALR H2O2 inh 2, ATG4B inh 7 and Calb FLC 2.
For COC(CNC(=O)c1cccnc1)OC the results were NLRP3 yeast inh 8, UCH37 inh -3, NALP1 inh 25, ALR H2O2 inh 0, ATG4B inh 8 and Calb FLC inconclusive.
Cc1cccc(NCc2ccccc2O)c1C was read as NLRP3 yeast inh 17, UCH37 inh 0, ALR H2O2 inh 99*, ATG4B inh 6 and Calb FLC 0.
For Cc1cc(N2C(=O)C(O)=C(C(=O)c3cc4ccccc4o3)C2c2ccc([N+](=O)[O-])cc2)no1 (centres undefined) the results were NLRP3 yeast inh 28, UCH37 inh 9, NALP1 inh 4, ALR H2O2 inh 98*, ATG4B inh -1 and Calb FLC 0.
For CC(=O)c1c(C)[nH]c(C(=O)NCc2ccccc2)c1C the results were NLRP3 yeast inh 13, UCH37 inh 2, NALP1 inh 2, ALR H2O2 inh 3, ATG4B inh -4 and Calb FLC 0.
O=C(O)c1ccc(N/N=C/C2=Cc3ccccc3OC2)cc1 was read as NLRP3 yeast inh 6, NALP1 inh 3, ALR H2O2 inh 98*, ATG4B inh 0 and Calb FLC 29.
CN(N=Cc1ccc(C(C)(C)C)cc1)C1=NCCN1 was read as UCH37 inh 0.
`O=C(c1ccoc1)N1CCC2(CC1)Oc1ccc(F)cc1C(=O)C21CC(c2ccccc2)=NO1` (centres undefined) gave NLRP3 yeast inh 16, UCH37 inh -1, NALP1 inh 12, ALR H2O2 inh 3, ATG4B inh 7 and Calb FLC 92*.
For Cc1ccc(-n2c(N)cc(=O)nc2SCC(=O)N2CCN(c3ccccc3)CC2)cc1 the results were NLRP3 yeast inh 17, UCH37 inh 0, NALP1 inh 15, ALR H2O2 inh 97*, ATG4B inh -9 and Calb FLC 4.
`CCCSc1nnc(NC(=O)CSc2sc3c(O)cc(=O)[nH]c3c2C#N)s1` gave NLRP3 yeast inh 8, UCH37 inh 10, NALP1 inh 5, ALR H2O2 inh inconclusive, ATG4B inh 30 and Calb FLC -8.
`O=[N+]([O-])c1cc(Cl)c(O)c2ncccc12` gave NLRP3 yeast inh 22, UCH37 inh 25*, NALP1 inh 19, ATG4B inh -3 and Calb FLC 107*.
For C=CCNC(=O)CC(=O)NN=Cc1cccc(Br)c1 the results were UCH37 inh 3.
`O=C(CC(=O)NN=Cc1cccs1)NCc1ccccc1` gave UCH37 inh 3.
Screening Cc1ccc(CNc2ncnc3c2cnn3-c2ccccc2)cc1 returned NLRP3 yeast inh 31, UCH37 inh 0, NALP1 inh 26, ALR H2O2 inh -7, ATG4B inh -5 and Calb FLC 0.
NC(Cc1ccc([N+](=O)[O-])cc1)=NOC(=O)c1ccc(Br)cc1 was read as UCH37 inh 2.
For Cc1ccc(-n2c(SCC(=O)Nc3ccc(Cl)cc3)nc(O)cc2=O)cc1 the results were NLRP3 yeast inh 16, UCH37 inh 2, NALP1 inh 2, ALR H2O2 inh 94*, ATG4B inh 8 and Calb FLC -8.
COc1ccc(/C=C/C(=O)NCC(=O)NN=C(C)Cc2ccccc2)cc1 was read as UCH37 inh 5.
For Cc1snnc1C(=O)NC(=S)Nc1ccccc1 the results were NLRP3 yeast inh 15, UCH37 inh 5, NALP1 inh 8, ALR H2O2 inh 92*, ATG4B inh -10 and Calb FLC 7.
Screening O=C(NCc1ccccc1)c1ccc(OC2CSC2)cc1 returned NLRP3 yeast inh 22, UCH37 inh 0, NALP1 inh 35*, ALR H2O2 inh -5, ATG4B inh 5 and Calb FLC -9.
`COc1ccc(OC)c(C=NNC(=O)CN2CCSCC2)c1` gave UCH37 inh inactive.
For CC(=O)C1=C(C)OC(N)=C(C#N)C1c1cccc2ccccc12 (centres undefined) the results were NLRP3 yeast inh 6, UCH37 inh 3, NALP1 inh -5, ALR H2O2 inh -16, ATG4B inh -4 and Calb FLC 0.
`Cc1nn(-c2ccc(F)cc2)c(Cl)c1C=NNC(=O)c1ccc(O)cc1` gave UCH37 inh 2.
Cc1cc(C(=O)Nc2ccccc2C(=O)O)oc1C was read as NLRP3 yeast inh 7, UCH37 inh 4, NALP1 inh 13, ALR H2O2 inh 98*, ATG4B inh 5 and Calb FLC -5.
CCC(c1nnnn1C(C)(C)CC)N(CCCO)Cc1cc2cc(C)cc(C)c2[nH]c1=O (centres undefined) was read as UCH37 inh 3, NALP1 inh 35*, ATG4B inh -9 and Calb FLC 32.
